# Measured values from PubChem BioAssay AID588751 (Vanderbilt Specialized Chemistry Center, 2011).
# pEC50: −log10 of the molar value.
# Biological target: Muscarinic acetylcholine receptor M4 (Rattus norvegicus) (UniProt P08485)
# Assay: ACh potentiation at rat M4, late-stage follow-up, counter-screen for M4 PAM project, CHO Gqi5 cells, calcium (AID 588751)
# Conditions: calcium fluorescence, ACh EC20
# Procedure, shortened: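 Signal: kinetic calcium fluorescence with Fluo-4 dye / Material: CHO cells stably co-expressing rat M4 receptor and chimeric Gqi5 / Doses: dose series in 0.3% DMSO final / Probe or stimulus: acetylcholine at EC20, then acetylcholine at EC80 / Timing: 144 s compound pre-exposure, EC80 ACh 86 s after EC20, 37 °C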
# Sequence of Muscarinic acetylcholine receptor M4 (Rattus norvegicus) (P08485 whole entry, looked up): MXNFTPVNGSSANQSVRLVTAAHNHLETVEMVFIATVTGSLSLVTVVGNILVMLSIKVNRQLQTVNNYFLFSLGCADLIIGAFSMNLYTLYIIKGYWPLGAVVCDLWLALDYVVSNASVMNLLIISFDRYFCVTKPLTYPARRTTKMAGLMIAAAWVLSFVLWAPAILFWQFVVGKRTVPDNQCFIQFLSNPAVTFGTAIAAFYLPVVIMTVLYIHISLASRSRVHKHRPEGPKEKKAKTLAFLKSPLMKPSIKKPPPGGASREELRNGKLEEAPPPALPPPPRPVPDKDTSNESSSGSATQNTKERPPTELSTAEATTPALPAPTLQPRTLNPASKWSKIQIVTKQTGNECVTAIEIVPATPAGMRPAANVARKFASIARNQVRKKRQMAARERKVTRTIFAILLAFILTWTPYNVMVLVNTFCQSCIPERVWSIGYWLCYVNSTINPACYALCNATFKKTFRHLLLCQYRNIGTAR
row,Structure (SMILES),pEC50
1,Cc1nc2sc(C(=O)NCc3ccncc3)c(N)c2c(C)c1Cl,6.76
2,Cc1nc2sc(C(=O)NCc3nccs3)c(N)c2c(C)c1Cl,6.73
3,Cc1nc2sc(C(=O)NCc3cccc(F)c3F)c(N)c2c(C)c1Cl,6.94
4,Cc1nc2sc(C(=O)NCCc3ccncc3)c(N)c2c(C)c1Cl,6.64

# The remaining molecules from weak to strong by pEC50, led by results:
row,pEC50,Structure (SMILES)
1,6.28,Cc1nc2sc(C(=O)NCc3ccncn3)c(N)c2c(C)c1Cl
2,6.57,Cc1nc2sc(C(=O)NCc3cccnc3)c(N)c2c(C)c1Cl
3,6.82,Cc1nc2sc(C(=O)NC3CC3)c(N)c2c(C)c1Cl
4,6.90,Cc1nc2sc(C(=O)NCc3ccccc3)c(N)c2c(C)c1Cl
5,7.21,Cc1nc2sc(C(=O)NCc3ccc4c(c3)OCO4)c(N)c2c(C)c1Cl
